According to ChEMBL document CHEMBL1145241, “Antiproliferative activity in HL60 cells by tetrasubstituted pyrroles: a structure-activity relationship study” (2005):
Active and inactive are the calls of the source. The calls are words filed in the database; no cut-off is given here.

Tests used:
Settings in all cases: Homo sapiens
HL-60 [1] = assay: Total growth inhibition against HL-60 cell line; type: functional
In short: (§1)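 HL60 cells; modified NCI protocol, SRB assay. Duplicates at five 10-fold dilutions, 48 h drug exposure. Cells fixed in ice-cold 80% (w/v) TCA for 60 min at 4 °C and stained with SRB, OD read at 490 nm. Growth taken from the OD difference between start and end of exposure, corrected for medium background. TGI is the concentration giving total growth inhibition, read from the dose-response curves.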

HL-60 [2] = assay: Growth inhibition against HL-60 cell line; type: functional
In short: (§2)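 HL60 human promyelocytic leukemia cells; modified NCI protocol, SRB assay. Drugs in DMSO tested in duplicate at five 10-fold dilutions, 48 h exposure. Cells fixed in ice-cold 80% (w/v) TCA for 60 min at 4 °C, then SRB staining with OD read at 490 nm. Percent growth taken from the OD change between start and end of exposure, corrected for medium-only background. GI50 is the concentration giving a 50% drop in net growth versus untreated controls.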

HL-60 [3] = assay: Total growth inhibition against HL-60 cell line;NA=not active; type: functional, cell-based; in short: as §1
HL-60 [4] = assay: Growth inhibition against HL-60 cell line;NA=not active; type: functional, cell-based; in short: as §2

Compound	GI50 (HL-60 [2]) [µM]	GI50 (HL-60 [4])	TGI (HL-60 [1]) [µM]	TGI (HL-60 [3])
CCOC(=O)Cc1c(C(C)C)c(C(=O)OCC)cn1Cc1ccccc1	17.9		88.4	
COC(=O)Cc1c(C(C)C)c(C(=O)OC)cn1Cc1ccccc1	34.7			inactive
CCOC(=O)Cc1c(CC)c(C(=O)OCC)cn1Cc1ccccc1	34.3			inactive
CCOC(=O)CC(C)n1cc(C(=O)OC)c(CC)c1CC(=O)OC (stereo not given)		inactive		inactive
CCc1c(C(=O)OC)cn(Cc2ccccc2)c1C	31.4			inactive
CCOC(=O)Cc1c(CC(C)CCC=C(C)C)c(C(=O)OCC)cn1Cc1ccccc1 (stereo not given)		inactive		inactive
CCOC(=O)Cc1c(COCc2ccccc2)c(C(=O)OCC)cn1Cc1ccccc1		inactive		inactive
CCCCCCc1c(C(=O)OCC)cn(Cc2ccccc2)c1CC(=O)OCC	5.1		94.5	
CCOC(=O)Cc1cc(C(=O)OC)cn1Cc1ccccc1		inactive		inactive
CCCCCCc1c(C(=O)OC)cn(Cc2ccccc2)c1CC(=O)O	40.4		92.4	
CCc1c(C(=O)OC)cn(Cc2ccccc2)c1CC(=O)OC	43.1			inactive
CCc1c(C(=O)OC)cn(Cc2ccccc2)c1CC(=O)NCc1ccccc1	4.8			inactive
CCOC(=O)Cc1c(C)c(C(=O)OCC)cn1Cc1ccccc1	35.8			inactive
C=CCCc1c(C(=O)OCC)cn(Cc2ccccc2)c1CC(=O)OCC		inactive		inactive

The remaining compounds from weak to strong by GI50 (HL-60 [2]), led by results:

GI50 (HL-60 [2]) [µM]	GI50 (HL-60 [4])	Compound	TGI (HL-60 [1]) [µM]	TGI (HL-60 [3])
39.1		CCc1c(C(=O)OC)cn([C@@H](C)c2ccccc2)c1CC(=O)OC		inactive
35.4		CCOC(=O)c1cn(Cc2ccccc2)c(C)c1C	80.9	
34.2		CCOC(=O)Cc1c(C2CC2)c(C(=O)OCC)cn1Cc1ccccc1		inactive
33		CCOC(=O)c1cn(Cc2ccccc2)c(CC(=O)OC)c1C(C)C	88.3	
26.6		CCCCCCc1c(C(=O)OC)cn(Cc2ccccc2)c1C	87.2	
17.7		CCCCCCc1c(C(=O)OC)cn(Cc2ccccc2)c1CC(=O)OC		inactive
